# High-throughput results from PubChem BioAssay.
# Hits are enriched below; roughly 1.4% of the tested compounds scored in any of these assays.
# ERp5 inh: inhibitors of ERp5-driven insulin aggregation, primary screen, biochemical, turbidity, absorbance 650 nm, single point | 90 min | inhibition, % at 9.99 µM | 350,000 tested, 0.05% active | AID 651711, 2012 | Protein disulfide-isomerase A6 (Homo sapiens), Q15084;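 active = mean replicate inhibition above about 25%, with every replicate also reaching it, limit read from the data, passing the limit was not always enough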
# INS-1E GSIS act: GLuc luminescence reporter in INS-1E cells, primary screen for activators of glucose-dependent secretion of insulin; 370,000 tested, 0.61% active; activation, % at 16.6 µM; INS-1E GLuc reporter insulin secretion, 2-3 h;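 active = lowest replicate activation of at least 40%, so every replicate reaches that level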;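 note: 0% = median of neutral control wells and 100% = median of IBMX positive control wells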
# HIV Env fusion: inhibitors of HIV-1 Env-driven cell-cell fusion, primary screen, HeLa-JRFL effector, CEM21 target cells, luciferase; inhibition, % at 12.3 µM; 360,000 tested, 1.1% active; AID 651610, 2012;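 active = mean replicate inhibition score of at least 50 and every replicate individually at or above 50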;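 note: 0% = plate neutral controls and 100% = maraviroc near 300 nM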
# PDI turbidity: inhibitors of human PDI, primary screen, biochemical, turbidity, single point, plate reader; AID 588391, 2011; 350,000 tested, 0.052% active; Protein disulfide-isomerase (Homo sapiens), P07237; PDI insulin aggregation turbidity, A650, 90 min; inhibition, % at 10 µM;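 active = mean inhibition across replicates of 30% or more, whatever share of single replicates reach that level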
# Target sequence (P07237 whole entry, looked up): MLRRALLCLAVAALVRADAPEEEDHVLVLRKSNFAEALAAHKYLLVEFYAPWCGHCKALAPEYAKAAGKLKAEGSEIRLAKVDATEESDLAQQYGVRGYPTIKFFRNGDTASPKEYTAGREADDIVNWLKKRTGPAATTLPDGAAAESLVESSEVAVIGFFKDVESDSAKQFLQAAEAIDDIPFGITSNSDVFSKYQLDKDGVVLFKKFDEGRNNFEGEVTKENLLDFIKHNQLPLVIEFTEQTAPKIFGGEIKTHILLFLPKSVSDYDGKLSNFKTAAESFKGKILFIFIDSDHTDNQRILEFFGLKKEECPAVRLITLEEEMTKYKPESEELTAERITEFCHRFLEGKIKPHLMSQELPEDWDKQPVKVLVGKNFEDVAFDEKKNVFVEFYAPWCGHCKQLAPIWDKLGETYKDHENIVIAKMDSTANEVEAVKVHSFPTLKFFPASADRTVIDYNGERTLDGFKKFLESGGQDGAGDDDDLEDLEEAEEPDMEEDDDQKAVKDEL
# FN deposition inh: inhibitors of fibronectin matrix deposition, primary screen, AH1F cells, Alexa488-fibronectin fluorescence, plate reader; inhibition, % at 12.6 µM; AH1F fibroblasts, overnight; 350,000 tested, 0.086% active;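 active = mean inhibition across replicates of 30% or more, regardless of how many single replicates reach that level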;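 note: positive control wells lacked labelled fibronectin entirely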
#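 test system = AH1F fibroblasts assembling fluorescent fibronectin matrix | quantity = 10000 AH1F cells per well | buffer or medium = DMEM plus 2% serum, read in PBS | doses = single dose, pinned | incubation = 1 h cell attachment, overnight exposure to compound and label | detection = fluorescence at 485 nm excitation, 525 nm emission | read-out basis = inhibition from reduced deposited-fibronectin fluorescence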
# * = called active by the depositor; x = not tested or not shown; ! = not confirmed by another sample; [ ] = another dose, or the depositor's remark.
SMILES,ERp5 inh,INS-1E GSIS act,HIV Env fusion,PDI turbidity,FN deposition inh
Cc1ccc(C)c(N2CCN(CC(=O)Nc3ccc([N+](=O)[O-])cc3C(=O)Nc3ccccc3F)CC2)c1,x,-26,x,-4,x
Nc1ncc(Br)cc1S(=O)(=O)NCCC(=O)Nc1cccc(Cl)c1,-2,-26,59*,2,x
CCSc1ccc2nnc(-c3ccc(F)cc3)n2n1,0,61*,x,1,x
C[C@@H]1CN([C@@H](C)CO)C(=O)c2cccc(NS(=O)(=O)c3ccc(F)cc3)c2O[C@H]1CN(C)C(=O)Nc1ccc(C(F)(F)F)cc1,3,-8,22[16.7 µM],x,x
CCNC(=O)C[C@@H]1C=C[C@H](NS(=O)(=O)c2ccc(C)cc2)[C@H](CO)O1,-2,4,8[16.7 µM],x,-2
O=C(C[C@@H]1C[C@@H]2c3cc(NC(=O)C4CCOCC4)ccc3O[C@@H]2[C@H](CO)O1)NCc1ccccc1F,1,8,71*[16.7 µM],x,3
C[C@H]1CN([C@@H](C)CO)C(=O)c2cc(NC(=O)Nc3ccc4c(c3)OCO4)ccc2O[C@H]1CN(C)Cc1ccncc1,2,7,13[16.7 µM],x,11
C[C@@H]1CN([C@H](C)CO)C(=O)c2cc(NC(=O)Nc3ccc4c(c3)OCO4)ccc2O[C@@H](C)CCCCO[C@H]1CN(C)S(C)(=O)=O,3,-11,-6[16.7 µM],x,x
CC(=O)Nc1sc2c(c1C(c1ccc(Cl)cc1)N1CCOCC1)CCCC2 (stereo not given),x,-47,x,-1,x
COc1cccc(S(=O)(=O)N[C@@H]2CC[C@H](CC(=O)NC3CCC3)O[C@H]2CO)c1,-2,-3,-9[16.7 µM],x,x
Cc1noc(C)c1NC(=O)Nc1cccc2c1O[C@@H](CN(C)S(=O)(=O)c1ccc(F)cc1)[C@@H](C)CN([C@H](C)CO)C2=O,11,2,x,x,x
CC(C)=CCC/C(C)=C/CN1C(=O)N(c2ccc(F)cc2)[C@H]2C[C@@H](c3ccccc3)[C@@H](C)[C@@H](C(=O)N3CCOCC3)C[C@H]21,6,37,76*,x,-3
CC(=O)N1CCN(c2nnc(-c3ccccc3)c3ccccc23)CC1,2,40*,13,-7,14
COCCNC(=O)C[C@H]1CC[C@@H]2[C@H](COc3ccc(NC(=O)Nc4ccccc4)cc3C(=O)N2C)O1,-6,-4,3[16.7 µM],x,-18
CCOC(=O)c1c(CN2CCCCC2)n(C)c2cc(Br)c(O)c(CN(C)C)c12,x,x,x,-2,x
COc1cccc(CNc2nc3cc(-c4ccccc4)sc3c(=O)n2C)c1OC,-2,13,66*,-4,5
COc1ccccc1CNc1nc(NCc2ccc3occc3c2)c2sccc2n1,-5,-11,58*,-5,-10
O=C(NCCOc1ccccc1F)c1cc([N+](=O)[O-])ccc1N1CCOCC1,-2,-5,63*,-5,x
O=C(C[C@H]1CC[C@@H](NC(=O)c2ccc3c(c2)OCO3)[C@H](CO)O1)NCc1ccc(F)cc1,-2,12,12[16.7 µM],x,x
COCC#Cc1cnc2c(c1)C(=O)N([C@H](C)CO)C[C@@H](C)[C@@H](CN(C)C(=O)Nc1cc(F)ccc1F)O2,5,6,x,x,-7
CC(C)(C)NC(=O)COC(=O)c1snc(C(=O)NC2CCCCC2)c1N,x,x,101*,12,-14
COc1ccc(-n2ncc(S(=O)(=O)c3ccccc3)c2-c2ccc(Cl)cc2)cc1,x,x,60*,5,0
C[C@@H]1CN([C@H](C)CO)C(=O)c2cc(NS(=O)(=O)c3ccc(Cl)cc3)ccc2O[C@@H](C)CCCCO[C@H]1CN(C)S(=O)(=O)c1cccs1,-2,-5,63*[16.7 µM],x,-14
CCCCOc1ccc(/C=C/C(=O)Nc2ccc([N+](=O)[O-])cc2C)cc1,x,-19,21,-4,-6
Cc1ccc(S(=O)(=O)N2CCC3(CC2)CC(=O)c2ccccc2O3)cc1,9,-6,-4,9,5
SMILES,ERp5 inh,INS-1E GSIS act,HIV Env fusion,PDI turbidity,FN deposition inh
CN(C(=O)COC(=O)c1cccs1)c1ccccc1,1,117*,5,-6,2
CNC[C@H]1Oc2ccc(NC(=O)Nc3ccc(F)cc3)cc2C(=O)N([C@@H](C)CO)C[C@H]1C,0,7,x,x,15
Cc1ccc(NC(=S)c2ccc3ccccc3n2)c(C)c1,-3,57*,-62,4,-17
OCCN1CCSC1=S,-3,45*,7,10,2
CCCn1c(SCC(=O)Nc2nc3ccccc3s2)nc2c1c(=O)n(C)c(=O)n2C,x,x,64*,-6,12
Cc1cc(C)cc(Nc2nc3ccccc3c(=O)[nH]2)c1,2,-5,1,2,x
CO[C@@H]1CN(C)C(=O)c2ccc(NS(=O)(=O)c3cn(C)cn3)cc2OC[C@@H](C)N(CCC(F)(F)F)C[C@H]1C,2,26,x,x,10
C[C@@H]1CN([C@@H](C)CO)C(=O)c2cc(NC(=O)Nc3ccc4c(c3)OCO4)ccc2O[C@@H](C)CCCCO[C@H]1CN(C)Cc1ccc(Cl)c(Cl)c1,2,17,67*[16.7 µM],x,x
C[C@H](CO)N1C[C@H](C)[C@H](CN(C)Cc2cccc(F)c2)Oc2ncc(Br)cc2C1=O,82*!,19,-6,1,-5
Cn1c(=O)c2c(nc(Oc3ccc4ccccc4c3)n2C)n(C)c1=O,x,21,102*,-1,6
COc1ccccc1C(=O)Nc1nc2ccccc2[nH]1,3,12,73*,-1,1
COc1ccc2c3c([nH]c2c1)[C@H](CO)N(C(=O)c1ccccn1)CC31CCN(C(=O)C2CCCCC2)CC1,-3,6,x,x,x
CO[C@H]1CN(C)C(=O)c2ccc(NS(=O)(=O)c3ccc(Oc4ccccc4)cc3)cc2OC[C@@H](C)NC[C@H]1C,-5,7,2[16.7 µM],x,-4
COc1cccc(-c2ccc3c(c2)[C@@H]2[C@@H](CCN2C(=O)C2CCCC2)[C@@H](CO)N3)c1,5,-16,28[16.7 µM],x,12
COc1ccc(NC(=O)Nc2ccc3c(c2)C(=O)N([C@@H](C)CO)C[C@@H](C)[C@H](CN(C)S(=O)(=O)c2c(C)noc2C)OCCCC[C@@H](C)O3)cc1,x,2,-35[16.7 µM],x,x
CCCCNC(=O)C[C@@H]1C[C@@]2(C(=O)OCC)CCCC=C2N(CCc2ccc(OC)c(OC)c2)C1=O,0,-25,-14,x,-4
Cc1nccn1-c1ncnc2sc3c(c12)CCCC3,x,67*,x,-5,x
COc1ccccc1-c1cn(CC[C@@H]2CC[C@H](NC(=O)c3cnccn3)[C@@H](CO)O2)nn1,3,40,x,x,13
CC(C)Cn1c(N)c(C(=O)COC(=O)c2ccc(O)cc2)c(=O)n(C)c1=O,0,-9,14,55*,1
